Laboratory results taken from ChEMBL document CHEMBL4732185, “Synthesis, biological evaluation and structure-activity relationship of novel dichloroacetophenones targeting pyruvate dehydrogenase kinases with potent anticancer activity” (Eur J Med Chem, 2021).
Calls of active or inactive are those of the source.

How the values were obtained:
[1] = tested on: MCF7; experiment: Antiproliferative activity against human MCF7 cells assessed as growth inhibition at 10 uM after 72 hrs by MTT assay relative to control; assay type: functional; conditions: read-out: GI
In short: (§1)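 Single-concentration MTT screen on MCF-7 and A549 cells grown in DMEM + 10% FBS. Cells at 3000–6000/well, cultured overnight, then given compound in buffer with 1% DMSO for 72 h. MTT (0.5 mg/mL) added for 4 h, formazan dissolved in DMSO, A570 read. Percent inhibition reported as the average ± S.D. of three independent measurements.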

[2] = tested on: MCF7; experiment: Antiproliferative activity against human MCF7 cells assessed as growth inhibition at 1 uM after 72 hrs by MTT assay relative to control; assay type: functional; conditions: read-out: GI; in short: as §1
[3] = tested on: A549; experiment: Antiproliferative activity against human A549 cells assessed as growth inhibition at 10 uM after 72 hrs by MTT assay relative to control; assay type: functional; conditions: read-out: GI; in short: as §1
[4] = tested on: A549; experiment: Antiproliferative activity against human A549 cells assessed as growth inhibition after 72 hrs by MTT assay; assay type: functional, cell-based; conditions: Homo sapiens, A549, 72 h; read-out: IC50
In short: (§2)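 MTT viability assay. Cancer lines seeded at 3000–6000 cells/well and L02 at 7000 cells/well, cultured overnight, then exposed to a full dose range for 72 h. MTT (0.5 mg/mL) added for 4 h, supernatant removed, formazan dissolved in DMSO, absorbance read at 570 nm. IC50 taken as the mean of three independent experiments. Cells grown in DMEM + 10% FBS, 37 °C, 5% CO2.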

[5] = tested on: SH-SY5Y; experiment: Antiproliferative activity against human SHSY-5Y cells assessed as growth inhibition after 72 hrs by MTT assay; assay type: functional, cell-based; conditions: Homo sapiens, SH-SY5Y, 72 h; read-out: IC50; in short: as §2
[6] = tested on: A-375; experiment: Antiproliferative activity against human A375 cells assessed as growth inhibition after 72 hrs by MTT assay; assay type: functional, cell-based; conditions: Homo sapiens, A-375, 72 h; read-out: IC50; in short: as §2
[7] = tested on: L02; experiment: Cytotoxicity against human L02 cells assessed as reduction in cell viability after 72 hrs by MTT assay; assay type: cell-based; conditions: Homo sapiens, L02, 72 h; read-out: IC50; in short: as §2
[8] = target: [Pyruvate dehydrogenase (acetyl-transferring)] kinase isozyme 1, mitochondrial (Homo sapiens, UniProt Q15118); experiment: Binding affinity to PDK1 (unknown origin) by isothermal titration calorimetry
In short: (§3)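 Isothermal titration calorimetry at 25 °C. Compound dissolved in DMSO, diluted to 100 µM in buffer and placed in the titration syringe; 250 µL of PDK protein solution in the reaction cell. Titrant added in 2.5 µL increments per injection.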

[9] = target: [Pyruvate dehydrogenase (acetyl-transferring)] kinase isozyme 4, mitochondrial (Homo sapiens, UniProt Q16654); experiment: Binding affinity to PDK4 (unknown origin) by isothermal titration calorimetry; in short: as §3
[10] = tested on: A-375; experiment: Induction of apoptosis in human A375 cells assessed as viable cells at 1 uM after 36 hrs by annexinV-FITC/propidium iodide staining based flow cytometric analysis (reference value: 94.15%); assay type: functional; conditions: read-out: Activity
[11] = tested on: A-375; experiment: Induction of apoptosis in human A375 cells assessed as early apoptotic cells at 1 uM after 36 hrs by annexinV-FITC/propidium iodide staining based flow cytometric analysis (reference value: 3.2%); assay type: functional
[12] = tested on: A-375; experiment: Induction of apoptosis in human A375 cells assessed as early apoptotic cells at 2.5 uM after 36 hrs by annexinV-FITC/propidium iodide staining based flow cytometric analysis (reference value: 3.2%); assay type: functional
[13] = tested on: A-375; experiment: Induction of apoptosis in human A375 cells assessed as viable cells at 5 uM after 36 hrs by annexinV-FITC/propidium iodide staining based flow cytometric analysis (reference value: 94.15%); assay type: functional; conditions: read-out: Activity
[14] = tested on: A-375; experiment: Induction of apoptosis in human A375 cells assessed as necrotic cells at 5 uM after 36 hrs by annexinV-FITC/propidium iodide staining based flow cytometric analysis (reference value: 1.63%); assay type: functional
[15] = tested on: A-375; experiment: Induction of apoptosis in human A375 cells assessed as early apoptotic cells at 5 uM after 12 hrs by annexinV-FITC/propidium iodide staining based flow cytometric analysis (reference value: 0.87%); assay type: functional
[16] = tested on: A-375; experiment: Induction of apoptosis in human A375 cells assessed as viable cells at 5 uM after 24 hrs by annexinV-FITC/propidium iodide staining based flow cytometric analysis (Rvb= 97.94%); assay type: functional; conditions: read-out: Activity
[17] = tested on: A-375; experiment: Induction of apoptosis in human A375 cells assessed as early apoptotic cells at 5 uM after 24 hrs by annexinV-FITC/propidium iodide staining based flow cytometric analysis (reference value: 0.87%); assay type: functional
[18] = tested on: A-375; experiment: Induction of apoptosis in human A375 cells assessed as late apoptotic cells at 5 uM after 24 hrs by annexinV-FITC/propidium iodide staining based flow cytometric analysis (reference value: 0.63%); assay type: functional
[19] = tested on: A-375; experiment: Induction of cell cycle arrest in human A375 cells assessed as accumulation at G1 phase at 1 uM after 24 hrs by propidium iodide staining based flow cytometric analysis (reference value: 52.65%); assay type: functional
[20] = tested on: A-375; experiment: Induction of cell cycle arrest in human A375 cells assessed as accumulation at G2 phase at 1 uM after 24 hrs by propidium iodide staining based flow cytometric analysis (reference value: 10.02%); assay type: functional
[21] = tested on: A-375; experiment: Induction of cell cycle arrest in human A375 cells assessed as accumulation at G1 phase at 2.5 uM after 24 hrs by propidium iodide staining based flow cytometric analysis (reference value: 52.65%); assay type: functional
[22] = tested on: A-375; experiment: Induction of cell cycle arrest in human A375 cells assessed as accumulation at G2 phase at 2.5 uM after 24 hrs by propidium iodide staining based flow cytometric analysis (reference value: 10.02%); assay type: functional
[23] = tested on: A-375; experiment: Induction of cell cycle arrest in human A375 cells assessed as accumulation at G1 phase at 5 uM after 24 hrs by propidium iodide staining based flow cytometric analysis (reference value: 52.65%); assay type: functional
[24] = tested on: A-375; experiment: Induction of cell cycle arrest in human A375 cells assessed as accumulation at S phase at 5 uM after 24 hrs by propidium iodide staining based flow cytometric analysis (reference value: 37.33%); assay type: functional
[25] = tested on: A-375; experiment: Inhibition of cell migration in human A375 cells at 0.5 to 2 uM after 24 hrs by wound healing assay; assay type: functional, cell-based; conditions: dose 0.5-2 µM
In short: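 A375 monolayer scratched and treated for 24 h, imaged at ×100. Closure ratio (%) = (start scratched area − after scratched area)/start scratched area, compared with control. P < 0.05 versus control considered significant.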

[26] = tested on: A-375; experiment: Induction of mitochondrial membrane depolarization in human A375 cells at 2 to 10 uM after 4 hrs by JC-1 staining based confocal microscopic analysis; assay type: functional, cell-based; conditions: dose 2-10 µM
In short: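 Mitochondrial membrane potential. A375 cells seeded at 4 × 10^4 cells/mL, grown overnight, then treated at 2, 5 or 10 µM at 37 °C for 4 h. Stained with JC-1 in fresh medium for 15 min at 37 °C, washed three times with cool PBS and imaged by laser scanning confocal microscopy (red J-aggregate vs green monomer).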

[27] = tested on: A-375; experiment: Antitumour activity against human A375 cells xenografted with mouse assessed as tumour growth inhibition at 5 mg/kg, im administered once per three days for 21 days; assay type: functional, organism-based; conditions: time 21.0 day
In short: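 Xenograft model. A375 cells harvested at 80% confluence with trypsin/EDTA, resuspended in serum-free DMEM and injected subcutaneously into the right flank of mice. Once tumours were visible (about 7 days), mice were randomised to vehicle or 5 mg/kg groups, n = 4, dosed by intramuscular injection once every three days. Tumour growth and body weight followed; tumours harvested and weighed at 21 days.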

Sequence of [Pyruvate dehydrogenase (acetyl-transferring)] kinase isozyme 4, mitochondrial (Q16654 whole entry): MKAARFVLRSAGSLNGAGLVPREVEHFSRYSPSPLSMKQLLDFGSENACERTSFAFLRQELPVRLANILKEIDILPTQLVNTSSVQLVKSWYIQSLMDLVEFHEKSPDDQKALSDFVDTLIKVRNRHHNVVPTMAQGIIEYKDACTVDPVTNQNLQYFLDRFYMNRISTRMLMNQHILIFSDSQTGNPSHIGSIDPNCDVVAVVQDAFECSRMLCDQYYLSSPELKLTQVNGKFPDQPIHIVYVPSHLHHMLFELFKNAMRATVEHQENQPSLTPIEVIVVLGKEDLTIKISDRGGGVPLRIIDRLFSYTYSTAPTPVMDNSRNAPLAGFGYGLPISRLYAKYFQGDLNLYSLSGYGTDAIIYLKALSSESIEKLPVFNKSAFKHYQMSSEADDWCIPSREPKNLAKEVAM
Sequence of [Pyruvate dehydrogenase (acetyl-transferring)] kinase isozyme 1, mitochondrial (Q15118 whole entry): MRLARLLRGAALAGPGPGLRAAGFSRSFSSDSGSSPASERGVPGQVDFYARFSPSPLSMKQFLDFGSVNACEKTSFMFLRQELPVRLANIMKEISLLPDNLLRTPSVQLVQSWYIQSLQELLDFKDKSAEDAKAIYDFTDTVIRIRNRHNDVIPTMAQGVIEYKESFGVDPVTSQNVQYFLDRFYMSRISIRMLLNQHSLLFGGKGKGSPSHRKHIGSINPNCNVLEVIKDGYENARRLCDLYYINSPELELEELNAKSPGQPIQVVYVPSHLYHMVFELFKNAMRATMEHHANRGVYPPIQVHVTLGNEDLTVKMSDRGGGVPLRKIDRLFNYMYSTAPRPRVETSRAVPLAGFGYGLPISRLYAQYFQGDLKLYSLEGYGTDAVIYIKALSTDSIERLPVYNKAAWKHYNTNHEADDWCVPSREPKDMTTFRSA

IC50 [4]: 3200 nM
IC50 [5]: 1700 nM
IC50 [6]: 1100 nM
Kd [8]: 210 nM
Kd [9]: 9200 nM
SMILES: CC(C)(CO)c1ccc(Nc2ccc(C(=O)C(Cl)Cl)cc2[N+](=O)[O-])cc1
inhibition of growth at 10 µM [1]: 95.3%
inhibition of growth at 1 µM [2]: 38.9%
inhibition of growth at 10 µM [3]: 98.6%
IC50 [7]: 14400 nM
viability at 1 µM [10]: 81.9%
Activity [11]: 6.64%
Activity [12]: 5.6%
viability at 5 µM [13]: 44.5%
Activity [14]: 4.21%
Activity [15]: 8.7%
viability at 5 µM [16]: 70.9%
Activity [17]: 6.47%
Activity [18]: 19.11%
Activity [19]: 55.72%
Activity [20]: 9.64%
Activity [21]: 60.75%
Activity [22]: 8.5%
Activity [23]: 66.86%
Activity [24]: 27.43%
inhibition [25]: Active
Activity [26]: Active
Activity [27]: Active
